ChEMBL document CHEMBL3877325, “Novel salicylanilides from 4,5-dihalogenated salicylic acids: Synthesis, antimicrobial activity and cytotoxicity” (Bioorg Med Chem, 2017)
In brackets after ≈: the same amount, converted by molar mass.

Key:
Assay type in all cases: functional
[1] = system: Mycobacterium tuberculosis; assay: Antimycobacterial activity against extensively drug resistant Mycobacterium tuberculosis Praha 131 after 14 days by micromethod; conditions: Praha 131, 336 h
Procedure, shortened: (§1)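 MIC micromethod in Šula's semisynthetic medium at 37 °C, read after 14 and 21 days. Compounds added as DMSO solutions at 500 down to 0.5 µM (twofold-type series: 500, 250, 125, 62.5, 32, 16, 8, 4, 2, 1, 0.5 µM). Isoniazid standard given in sterile water.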

[2] = system: Mycobacterium tuberculosis; assay: Antimycobacterial activity against multidrug resistant Mycobacterium tuberculosis Praha 1 after 14 days by micromethod; conditions: Praha 1, 336 h
Procedure, shortened: (§2)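 Multidrug-resistant M. tuberculosis strains, each inoculated at 10^-3 dilution; 234/2005 is resistant to INH, RIF, rifabutin, streptomycin, ethambutol and ofloxacin. MIC determined by micromethod in Šula's semisynthetic medium at 37 °C after 14 and 21 days. Compounds added from DMSO at 0.5–500 µM.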

[3] = system: Mycobacterium tuberculosis; assay: Antimycobacterial activity against multidrug resistant Mycobacterium tuberculosis 9449/2007 after 21 days by micromethod; conditions: 9449/2007, 504 h; procedure, shortened: as §2
[4] = system: Mycobacterium tuberculosis; assay: Antimycobacterial activity against multidrug resistant Mycobacterium tuberculosis 242/2015 after 21 days by micromethod; conditions: 242/2015, 504 h; procedure, shortened: as §2
[5] = system: Mycobacterium tuberculosis; assay: Antimycobacterial activity against multidrug resistant Mycobacterium tuberculosis 242/2015 after 14 days by micromethod; conditions: 242/2015, 336 h; procedure, shortened: as §2
[6] = system: Mycobacterium tuberculosis; assay: Antimycobacterial activity against multidrug resistant Mycobacterium tuberculosis 234/2005 after 21 days by micromethod; conditions: 234/2005, 504 h; procedure, shortened: as §2
[7] = system: Mycobacterium tuberculosis; assay: Antimycobacterial activity against multidrug resistant Mycobacterium tuberculosis Praha 4 after 21 days by micromethod; conditions: Praha 4, 504 h; procedure, shortened: as §2
[8] = system: Mycobacterium tuberculosis; assay: Antimycobacterial activity against multidrug resistant Mycobacterium tuberculosis Praha 1 after 21 days by micromethod; conditions: Praha 1, 504 h; procedure, shortened: as §2
[9] = system: Mycobacterium tuberculosis; assay: Antimycobacterial activity against multidrug resistant Mycobacterium tuberculosis Praha 4 after 14 days by micromethod; conditions: Praha 4, 336 h; procedure, shortened: as §2
[10] = system: Mycobacterium tuberculosis; assay: Antimycobacterial activity against extensively drug resistant Mycobacterium tuberculosis Praha 131 after 21 days by micromethod; conditions: Praha 131, 504 h; procedure, shortened: as §1
[11] = system: Mycobacterium tuberculosis; assay: Antimycobacterial activity against multidrug resistant Mycobacterium tuberculosis 234/2005 after 14 days by micromethod; conditions: 234/2005, 336 h; procedure, shortened: as §2
[12] = system: Mycobacterium tuberculosis; assay: Antimycobacterial activity against multidrug resistant Mycobacterium tuberculosis 9449/2007 after 14 days by micromethod; conditions: 9449/2007, 336 h; procedure, shortened: as §2

Row | Compound | MIC [1] [µM] | MIC [2] [µM] | MIC [3] [µM] | MIC [4] [µM] | MIC [5] [µM] | MIC [6] [µM] | MIC [7] [µM] | MIC [8] [µM] | MIC [9] [µM] | MIC [10] [µM] | MIC [11] [µM] | MIC [12] [µM]
1 | O=C(Nc1ccc(C(F)(F)F)cc1)c1ccc(Br)cc1O | 1 (≈ 0.36 µg/mL) | 1 (≈ 0.36 µg/mL) | 1 (≈ 0.36 µg/mL) | 1 (≈ 0.36 µg/mL) | 1 (≈ 0.36 µg/mL) | 2 (≈ 0.72 µg/mL) | 2 (≈ 0.72 µg/mL) | 1 (≈ 0.36 µg/mL) | 1 (≈ 0.36 µg/mL) | 1 (≈ 0.36 µg/mL) | 1 (≈ 0.36 µg/mL) | 1 (≈ 0.36 µg/mL)
2 | O=C(Nc1ccc(C(F)(F)F)cc1)c1cc(Br)ccc1O | 2 (≈ 0.72 µg/mL) | 1 (≈ 0.36 µg/mL) | 1 (≈ 0.36 µg/mL) | 2 (≈ 0.72 µg/mL) | 1 (≈ 0.36 µg/mL) | 4 (≈ 1.44 µg/mL) | 4 (≈ 1.44 µg/mL) | 1 (≈ 0.36 µg/mL) | 2 (≈ 0.72 µg/mL) | 4 (≈ 1.44 µg/mL) | 2 (≈ 0.72 µg/mL) | 2 (≈ 0.72 µg/mL)
3 | O=C(Nc1ccc(C(F)(F)F)cc1)c1cc(Cl)c(Cl)cc1O | 1 (≈ 0.35 µg/mL) | 1 (≈ 0.35 µg/mL) | 1 (≈ 0.35 µg/mL) | 1 (≈ 0.35 µg/mL) | 1 (≈ 0.35 µg/mL) | 2 (≈ 0.7 µg/mL) | 2 (≈ 0.7 µg/mL) | 1 (≈ 0.35 µg/mL) | 1 (≈ 0.35 µg/mL) | 2 (≈ 0.7 µg/mL) | 1 (≈ 0.35 µg/mL) | 2 (≈ 0.7 µg/mL)
4 | O=C(Nc1ccc(C(F)(F)F)cc1)c1cc(Cl)c(Br)cc1O | 2 (≈ 0.789 µg/mL) | 2 (≈ 0.789 µg/mL) | 2 (≈ 0.789 µg/mL) | 2 (≈ 0.789 µg/mL) | 2 (≈ 0.789 µg/mL) | 2 (≈ 0.789 µg/mL) | 4 (≈ 1.58 µg/mL) | 2 (≈ 0.789 µg/mL) | 2 (≈ 0.789 µg/mL) | 2 (≈ 0.789 µg/mL) | 2 (≈ 0.789 µg/mL) | 2 (≈ 0.789 µg/mL)
5 | O=C(Nc1ccc(C(F)(F)F)cc1)c1cc(Br)c(Cl)cc1O | 2 (≈ 0.789 µg/mL) | 2 (≈ 0.789 µg/mL) | 2 (≈ 0.789 µg/mL) | 2 (≈ 0.789 µg/mL) | 2 (≈ 0.789 µg/mL) | 2 (≈ 0.789 µg/mL) | 2 (≈ 0.789 µg/mL) | 2 (≈ 0.789 µg/mL) | 2 (≈ 0.789 µg/mL) | 2 (≈ 0.789 µg/mL) | 2 (≈ 0.789 µg/mL) | 2 (≈ 0.789 µg/mL)
6 | O=C(Nc1ccc(C(F)(F)F)cc1)c1ccc(Cl)cc1O | 2 (≈ 0.631 µg/mL) | 1 (≈ 0.316 µg/mL) | 1 (≈ 0.316 µg/mL) | 1 (≈ 0.316 µg/mL) | 1 (≈ 0.316 µg/mL) | 2 (≈ 0.631 µg/mL) | 2 (≈ 0.631 µg/mL) | 1 (≈ 0.316 µg/mL) | 1 (≈ 0.316 µg/mL) | 2 (≈ 0.631 µg/mL) | 2 (≈ 0.631 µg/mL) | 2 (≈ 0.631 µg/mL)
7 | O=C(Nc1ccc(C(F)(F)F)cc1)c1cc(Br)c(Br)cc1O | 2 (≈ 0.878 µg/mL) | 1 (≈ 0.439 µg/mL) | 1 (≈ 0.439 µg/mL) | 2 (≈ 0.878 µg/mL) | 1 (≈ 0.439 µg/mL) | 2 (≈ 0.878 µg/mL) | 2 (≈ 0.878 µg/mL) | 1 (≈ 0.439 µg/mL) | 2 (≈ 0.878 µg/mL) | 2 (≈ 0.878 µg/mL) | 2 (≈ 0.878 µg/mL) | 2 (≈ 0.878 µg/mL)
8 | O=C(Nc1ccc(C(F)(F)F)cc1)c1cc(Cl)ccc1O | 0.5 (≈ 0.158 µg/mL) | 0.5 (≈ 0.158 µg/mL) | 0.5 (≈ 0.158 µg/mL) | 0.5 (≈ 0.158 µg/mL) | 0.5 (≈ 0.158 µg/mL) | 0.5 (≈ 0.158 µg/mL) | 0.5 (≈ 0.158 µg/mL) | 0.5 (≈ 0.158 µg/mL) | 0.5 (≈ 0.158 µg/mL) | 0.5 (≈ 0.158 µg/mL) | 0.5 (≈ 0.158 µg/mL) | 0.5 (≈ 0.158 µg/mL)
9 | NNC(=O)c1ccncc1 [ISONIAZID] | 16 (≈ 2.19 µg/mL) | 16 (≈ 2.19 µg/mL) | 16 (≈ 2.19 µg/mL) | 16 (≈ 2.19 µg/mL) | 16 (≈ 2.19 µg/mL) | 32 (≈ 4.39 µg/mL) | 16 (≈ 2.19 µg/mL) | 16 (≈ 2.19 µg/mL) | 16 (≈ 2.19 µg/mL) | 16 (≈ 2.19 µg/mL) | 16 (≈ 2.19 µg/mL) | 16 (≈ 2.19 µg/mL)
